# Test results from ChEMBL document CHEMBL1154352, “Toll-like receptor 7 selective synthetic oligoribonucleotide agonists: synthesis and structure-activity relationship studies” (J Med Chem, 2009).
# Active and inactive are the calls of the source. The calls are words filed in the database; no cut-off is given here.
# Key:
# Homo sapiens [1] = species on record: Homo sapiens; test: Immunostimulatory activity in human pDC assessed as induction of IP10 at 100 ug/ml after 24 hrs; type: functional
# Method in brief: (§1)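 Human pDCs plated at 1 × 10^6 cells/mL; compounds in PBS added, 37 °C for 24 h; supernatant cytokines/chemokines by human Luminex multiplex kit.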
# Homo sapiens [2] = species on record: Homo sapiens; test: Immunostimulatory activity in human mDC assessed as induction of IFNalpha at 100 ug/ml after 24 hrs; type: functional
# Method in brief: (§2)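 Human mDCs isolated from PBMCs by CD19+ B-cell depletion then BDCA1 positive selection; plated at 1 × 10^6 cells/mL, compounds in PBS, 37 °C for 24 h; supernatant cytokines by human Luminex multiplex. Representative of four independent experiments.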
# PBMC [3] = test: Immunomodulatory activity in human PBMC assessed as induction of MCP1 at 50 ug/ml after 24 hrs; type: functional, cell-based
# Method in brief: (§3)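 Human PBMCs plated at 5 × 10^6 cells/mL; compounds dissolved in PBS added at various concentrations, 37 °C for 24 h. Supernatant cytokines/chemokines quantified with human Luminex multiplex kit.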
# PBMC [4] = test: Immunomodulatory activity in human PBMC assessed as induction of IL1-beta at 50 ug/ml after 24 hrs; type: functional, cell-based; method in brief: as §3
# Homo sapiens [5] = species on record: Homo sapiens; test: Immunostimulatory activity in human mDC assessed as induction of IL6 at 100 ug/ml after 24 hrs; type: functional; method in brief: as §2
# Homo sapiens [6] = species on record: Homo sapiens; test: Immunostimulatory activity in human mDC assessed as induction of IP10 at 100 ug/ml after 24 hrs; type: functional; method in brief: as §2
# Homo sapiens [7] = species on record: Homo sapiens; test: Immunostimulatory activity in human mDC assessed as induction of TNFalpha at 100 ug/ml after 24 hrs; type: functional; method in brief: as §2
# PBMC [8] = test: Immunomodulatory activity in human PBMC assessed as induction of IL12 at 50 ug/ml after 24 hrs; type: functional, cell-based; method in brief: as §3
# Homo sapiens [9] = species on record: Homo sapiens; test: Immunostimulatory activity in human pDC assessed as induction of IL6 at 100 ug/ml after 24 hrs; type: functional; method in brief: as §1
# PBMC [10] = test: Immunomodulatory activity in human PBMC assessed as induction of MIP1beta at 50 ug/ml after 24 hrs; type: functional, cell-based; method in brief: as §3
# Homo sapiens [11] = species on record: Homo sapiens; test: Immunostimulatory activity in human pDC assessed as induction of IFNalpha at 100 ug/ml after 24 hrs; type: functional; method in brief: as §1
# PBMC [12] = test: Immunomodulatory activity in human PBMC assessed as induction of IFN-alpha at 100 ug/ml after 24 hrs
# [13] = molecular target: T1, Toll-like receptor 9 (Mus musculus) (UniProt Q9EQU3); test: Activation of mouse TLR9 expressed in HEK293 assessed as induction of NF-kappaB activity reporter gene assay; type: cell-based
# T1 sequence (whole entry): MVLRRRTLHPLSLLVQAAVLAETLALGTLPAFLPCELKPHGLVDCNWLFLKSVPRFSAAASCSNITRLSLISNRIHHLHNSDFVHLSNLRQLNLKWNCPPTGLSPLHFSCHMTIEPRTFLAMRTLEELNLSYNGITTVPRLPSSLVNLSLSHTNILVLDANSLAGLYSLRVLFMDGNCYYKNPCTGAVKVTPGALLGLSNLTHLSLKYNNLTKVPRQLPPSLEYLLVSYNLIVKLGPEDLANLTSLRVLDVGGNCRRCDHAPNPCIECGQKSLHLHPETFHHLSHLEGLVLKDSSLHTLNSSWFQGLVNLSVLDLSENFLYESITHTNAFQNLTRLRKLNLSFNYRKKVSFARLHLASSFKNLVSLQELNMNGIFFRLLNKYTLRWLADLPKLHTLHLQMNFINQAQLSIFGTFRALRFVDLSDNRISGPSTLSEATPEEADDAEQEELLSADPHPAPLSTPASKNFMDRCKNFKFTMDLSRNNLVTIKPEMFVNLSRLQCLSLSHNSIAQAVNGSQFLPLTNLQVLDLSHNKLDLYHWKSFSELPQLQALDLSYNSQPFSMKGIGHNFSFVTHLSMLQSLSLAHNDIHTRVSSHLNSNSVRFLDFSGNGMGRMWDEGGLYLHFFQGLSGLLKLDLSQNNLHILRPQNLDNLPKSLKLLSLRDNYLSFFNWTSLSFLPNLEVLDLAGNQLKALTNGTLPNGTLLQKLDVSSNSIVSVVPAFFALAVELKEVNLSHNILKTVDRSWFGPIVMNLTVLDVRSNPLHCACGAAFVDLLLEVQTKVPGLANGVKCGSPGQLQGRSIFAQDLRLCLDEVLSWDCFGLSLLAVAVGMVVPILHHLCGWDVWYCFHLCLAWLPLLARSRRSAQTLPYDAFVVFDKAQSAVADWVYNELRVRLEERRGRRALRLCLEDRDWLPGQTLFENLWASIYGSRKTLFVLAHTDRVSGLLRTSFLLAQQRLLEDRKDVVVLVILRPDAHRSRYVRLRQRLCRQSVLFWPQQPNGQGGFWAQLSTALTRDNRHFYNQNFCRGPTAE
# PBMC [14] = test: Immunomodulatory activity in human PBMC assessed as induction of IP10 at 50 ug/ml after 24 hrs; type: functional, cell-based; method in brief: as §3
# PBMC [15] = test: Immunomodulatory activity in human PBMC assessed as induction of IL6 at 50 ug/ml after 24 hrs; type: functional, cell-based; method in brief: as §3
# Homo sapiens [16] = species on record: Homo sapiens; test: Immunostimulatory activity in human mDC assessed as induction of IL12 at 100 ug/ml after 24 hrs; type: functional; method in brief: as §2
# Mus musculus = test: Immunomodulatory activity in C57BL/6 mouse assessed as induction of IL12 release at 25 mg/kg, sc after 2 hrs by ELISA; type: functional, organism-based; design: dose 25 mg/kg
# Method in brief: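 Female C57BL/6 wild-type mice, 5–8 weeks old, n=3; compounds given subcutaneously at 10 or 25 mg/kg. Retro-orbital blood at 2 h; serum cytokines by mouse Luminex multiplex or IL-12 ELISA.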
# PBMC [17] = test: Immunomodulatory activity in human PBMC assessed as induction of IFNalpha at 50 ug/ml after 24 hrs; type: functional, cell-based; method in brief: as §3
# [18] = molecular target: Toll-like receptor 3 (Homo sapiens) (UniProt O15455); test: Activation of human TLR3 expressed in HEK293 assessed as induction of NF-kappaB activity reporter gene assay; type: cell-based
# Sequence of Toll-like receptor 3 (Homo sapiens) (O15455 whole entry): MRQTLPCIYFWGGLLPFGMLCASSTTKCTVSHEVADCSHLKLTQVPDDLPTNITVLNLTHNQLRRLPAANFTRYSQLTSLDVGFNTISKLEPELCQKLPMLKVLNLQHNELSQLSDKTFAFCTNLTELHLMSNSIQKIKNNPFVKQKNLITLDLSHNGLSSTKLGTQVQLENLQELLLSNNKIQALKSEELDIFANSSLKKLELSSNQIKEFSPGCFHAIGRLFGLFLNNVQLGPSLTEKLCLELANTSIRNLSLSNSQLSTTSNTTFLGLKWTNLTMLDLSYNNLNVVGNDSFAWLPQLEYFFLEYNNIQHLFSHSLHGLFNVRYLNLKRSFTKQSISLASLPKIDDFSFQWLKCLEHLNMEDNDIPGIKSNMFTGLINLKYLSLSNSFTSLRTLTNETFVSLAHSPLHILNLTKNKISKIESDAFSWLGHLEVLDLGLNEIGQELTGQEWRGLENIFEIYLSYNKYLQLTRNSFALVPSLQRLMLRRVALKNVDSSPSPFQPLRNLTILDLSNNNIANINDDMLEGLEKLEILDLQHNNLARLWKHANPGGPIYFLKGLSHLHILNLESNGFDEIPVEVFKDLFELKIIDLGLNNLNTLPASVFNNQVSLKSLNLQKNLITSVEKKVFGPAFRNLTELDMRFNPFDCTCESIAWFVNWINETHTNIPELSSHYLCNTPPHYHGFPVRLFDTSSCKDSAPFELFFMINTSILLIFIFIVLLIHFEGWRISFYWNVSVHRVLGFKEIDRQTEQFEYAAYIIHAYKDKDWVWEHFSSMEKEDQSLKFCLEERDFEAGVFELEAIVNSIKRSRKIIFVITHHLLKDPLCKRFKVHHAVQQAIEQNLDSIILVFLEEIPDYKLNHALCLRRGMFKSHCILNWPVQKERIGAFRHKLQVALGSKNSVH
# PBMC [19] = test: Immunomodulatory activity in human PBMC assessed as induction of TNFalpha at 50 ug/ml after 24 hrs; type: functional, cell-based; method in brief: as §3
# PBMC [20] = test: Immunomodulatory activity in human PBMC assessed as induction of IL12 at 100 ug/ml after 24 hrs; type: functional, cell-based; method in brief: as §3
# PBMC [21] = test: Immunomodulatory activity in human PBMC assessed as induction of MIP1alpha at 50 ug/ml after 24 hrs; type: functional, cell-based; method in brief: as §3
structure (smiles),measurement,setting,value
Nc1ccn([C@@H]2O[C@H](COP(=O)(S)O[C@H]3[C@@H](O)[C@H](n4cnc5c(N)ncnc54)O[C@@H]3CO)[C@@H](OP(=O)(S)OC[C@H]3O[C@@H](n4ccc(=O)[nH]c4=O)[C@H](O)[C@@H]3OP(=O)(S)OC[C@H]3O[C@@H](n4ccc(=O)[nH]c4=O)[C@H](O)[C@@H]3OP(=O)(S)OC[C@H]3O[C@@H](n4ccc5c(=O)[nH]c(N)nc54)[C@H](O)[C@@H]3OP(=O)(S)OC[C@H]3O[C@@H](n4cnc5c(N)ncnc54)[C@H](O)[C@@H]3OP(=O)(S)OC[C@H]3O[C@@H](n4cnc5c(N)ncnc54)[C@H](O)[C@@H]3OP(=O)(S)OC[C@H]3O[C@@H](n4ccc5c(=O)[nH]c(N)nc54)[C@H](O)[C@@H]3OP(=O)(S)OC[C@H]3O[C@@H](n4ccc(N)nc4=O)[C@H](O)[C@@H]3OP(=O)(S)OC[C@H]3O[C@@H](n4ccc(=O)[nH]c4=O)[C@H](O)[C@@H]3OP(=O)(S)OC[C@H]3O[C@@H](n4ccc(=O)[nH]c4=O)[C@H](O)[C@@H]3OP(=O)(S)OCC(O)COP(=O)(S)O[C@H]3[C@@H](O)[C@H](n4ccc(=O)[nH]c4=O)O[C@@H]3COP(=O)(S)O[C@H]3[C@@H](O)[C@H](n4ccc(=O)[nH]c4=O)O[C@@H]3COP(=O)(S)O[C@H]3[C@@H](O)[C@H](n4ccc(N)nc4=O)O[C@@H]3COP(=O)(S)O[C@H]3[C@@H](O)[C@H](n4ccc5c(=O)[nH]c(N)nc54)O[C@@H]3COP(=O)(S)O[C@H]3[C@@H](O)[C@H](n4cnc5c(N)ncnc54)O[C@@H]3COP(=O)(S)O[C@H]3[C@@H](O)[C@H](n4cnc5c(N)ncnc54)O[C@@H]3COP(=O)(S)O[C@H]3[C@@H](O)[C@H](n4ccc5c(=O)[nH]c(N)nc54)O[C@@H]3COP(=O)(S)O[C@H]3[C@@H](O)[C@H](n4ccc(=O)[nH]c4=O)O[C@@H]3COP(=O)(S)O[C@H]3[C@@H](O)[C@H](n4ccc(=O)[nH]c4=O)O[C@@H]3COP(=O)(S)O[C@H]3[C@@H](O)[C@H](n4ccc(N)nc4=O)O[C@@H]3COP(=O)(S)O[C@H]3[C@@H](O)[C@H](n4cnc5c(N)ncnc54)O[C@@H]3CO)[C@H]2O)c(=O)n1 (some centres not stated),Activity,Homo sapiens [1],Active
same,Activity,Homo sapiens [2],Active
same,Activity,PBMC [3],52900 pg/mL
same,Activity,PBMC [4],261 pg/mL
same,Activity,Homo sapiens [5],Active
same,Activity,Homo sapiens [6],Active
same,Activity,Homo sapiens [7],Active
same,Activity,PBMC [8],354 pg/mL
same,Activity,Homo sapiens [9],Active
same,Activity,PBMC [10],9220 pg/mL
same,Activity,Homo sapiens [11],Active
same,IFN-alpha,PBMC [12],218 pg/mL
same,Activity,[13],inactive
same,Activity,PBMC [14],287 pg/mL
same,Activity,PBMC [15],2730 pg/mL
same,Activity,Homo sapiens [16],Active
same,Activity,Mus musculus,Active
same,Activity,PBMC [17],230 pg/mL
same,Activity,[18],inactive
same,Activity,PBMC [19],76 pg/mL
same,Activity,PBMC [20],442 pg/mL
same,Activity,PBMC [21],5630 pg/mL
